Reference: ChEMBL document CHEMBL3044632, “Synthesis, crystal structure, and biological activity of 4-methyl-1,2,3-thiadiazole-containing 1,2,4-triazolo[3,4-b][1,3,4]thiadiazoles” (J Agric Food Chem, 2010)

The compounds below were run on Thanatephorus cucumeris (assay: Fungicide activity against Thanatephorus cucumeris assessed as growth inhibition at 50 ug/mL at 24 to 26 degC measured after 2 days). Conditions: 48 h, read-out: GI.
Type: functional

Q: Cc1nnsc1C1=NNC2SC(COc3ccc(Cl)cc3Cl)=NN12 (configuration not stated) was tested. Which inhibition of growth at 50 µg/mL did it give?
A: Its inhibition of growth at 50 µg/mL is 33.3%.

Q: For Cc1nnsc1C1=NNC2SC(c3ccccc3F)=NN12 (configuration not stated), which inhibition of growth at 50 µg/mL is on record?
A: Its inhibition of growth at 50 µg/mL is 58.8%.

Q: How did the inhibition of growth at 50 µg/mL turn out when Cc1nnsc1C1=NNC2SC(c3ccncc3)=NN12 (configuration not stated) was run?
A: The inhibition of growth at 50 µg/mL was 44.6%.

Q: Cc1nnsc1C1=NNC2SC(CCl)=NN12 (configuration not stated) was tested. Which inhibition of growth at 50 µg/mL did it give?
A: Its inhibition of growth at 50 µg/mL is 38.4%.

These compounds were tested on Tobacco mosaic virus (assay: Antiviral activity against Tobacco mosaic virus (TMV) infected leaves assessed as viral inhibition at 100 ug/mL at 25 degC for 72 hr). Conditions: not given.
Type: functional
Method in brief: (§1)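 Systemic acquired resistance induction was assayed in a tobacco–TMV system. The antivirus inhibition ratio was calculated from the average number of viral lesions on inoculated leaves, relative to the corresponding control.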

Q: Cc1nnsc1C1=NNC2SC(c3ccccc3F)=NN12 (configuration not stated) was tested. Which inhibition at 100 µg/mL did it give?
A: The inhibition at 100 µg/mL was 9.5%.

The compounds below were run on Colletotrichum lagenaria (assay: Fungicide activity against Colletotrichum lagenaria assessed as growth inhibition at 50 ug/mL at 24 to 26 degC measured after 2 days). Conditions: 48 h, read-out: GI.
Type: functional

Q: Which inhibition of growth at 50 µg/mL does the source give for Cc1nnsc1C1=NNC2SC(COc3ccc(Cl)cc3Cl)=NN12 (configuration not stated) here?
A: Its inhibition of growth at 50 µg/mL is 19.2%.

Q: For Cc1nnsc1C1=NNC2SC(c3ccccc3F)=NN12 (configuration not stated), which inhibition of growth at 50 µg/mL is on record?
A: The inhibition of growth at 50 µg/mL was 11.8%.

Q: With Cc1nnsc1C1=NNC2SC(c3ccncc3)=NN12 (configuration not stated) as the compound, how does the inhibition of growth at 50 µg/mL read?
A: Its inhibition of growth at 50 µg/mL is 27.3%.

Q: With Cc1nnsc1C1=NNC2SC(CCl)=NN12 (configuration not stated) as the compound, how does the inhibition of growth at 50 µg/mL read?
A: The inhibition of growth at 50 µg/mL was 4.3%.

What follows are compounds tested on Tobacco mosaic virus (assay: Antiviral activity against Tobacco mosaic virus (TMV) infected leaves assessed as viral inhibition at 50 ug/mL at 25 degC for 72 hr). Conditions: not given.
Type: functional
Method in brief: as §1

Q: For Cc1nnsc1C1=NNC2SC(COc3ccc(Cl)cc3Cl)=NN12 (configuration not stated), which inhibition at 50 µg/mL is on record?
A: Its inhibition at 50 µg/mL is 0%.

Q: How did the inhibition at 50 µg/mL turn out when Cc1nnsc1C1=NNC2SC(c3ccncc3)=NN12 (configuration not stated) was run?
A: The inhibition at 50 µg/mL was 27%.

Q: For Cc1nnsc1C1=NNC2SC(CCl)=NN12 (configuration not stated), which inhibition at 50 µg/mL is on record?
A: The inhibition at 50 µg/mL was 29.2%.

Each compound was assayed on Botryosphaeria berengeriana (assay: Fungicide activity against Botryosphaeria berengeriana assessed as growth inhibition at 50 ug/mL at 24 to 26 degC measured after 2 days). Conditions: 48 h, read-out: GI.
Type: functional

Q: Cc1nnsc1C1=NNC2SC(COc3ccc(Cl)cc3Cl)=NN12 (configuration not stated) was tested. Which inhibition of growth at 50 µg/mL did it give?
A: Its inhibition of growth at 50 µg/mL is 23.8%.

Q: How did the inhibition of growth at 50 µg/mL turn out when Cc1nnsc1C1=NNC2SC(c3ccccc3F)=NN12 (configuration not stated) was run?
A: Its inhibition of growth at 50 µg/mL is 24.2%.

Q: With Cc1nnsc1C1=NNC2SC(c3ccncc3)=NN12 (configuration not stated) as the compound, how does the inhibition of growth at 50 µg/mL read?
A: Its inhibition of growth at 50 µg/mL is 7.7%.

Q: Cc1nnsc1C1=NNC2SC(CCl)=NN12 (configuration not stated) was tested. Which inhibition of growth at 50 µg/mL did it give?
A: Its inhibition of growth at 50 µg/mL is 33.3%.

Each compound was assayed on Fusarium graminearum (assay: Fungicide activity against Fusarium graminearum assessed as growth inhibition at 50 ug/mL at 24 to 26 degC measured after 2 days). Conditions: 48 h, read-out: GI.
Type: functional

Q: Which inhibition of growth at 50 µg/mL does the source give for Cc1nnsc1C1=NNC2SC(COc3ccc(Cl)cc3Cl)=NN12 (configuration not stated) here?
A: The inhibition of growth at 50 µg/mL was 12.5%.

Q: Cc1nnsc1C1=NNC2SC(CCl)=NN12 (configuration not stated) was tested. Which inhibition of growth at 50 µg/mL did it give?
A: The inhibition of growth at 50 µg/mL was 33.3%.

Each compound was assayed on Alternaria solani (assay: Fungicide activity against Alternaria solani assessed as growth inhibition at 50 ug/mL at 24 to 26 degC measured after 2 days). Conditions: 48 h, read-out: GI.
Type: functional

Q: Cc1nnsc1C1=NNC2SC(COc3ccc(Cl)cc3Cl)=NN12 (configuration not stated) was tested. Which inhibition of growth at 50 µg/mL did it give?
A: The inhibition of growth at 50 µg/mL was 31.3%.

Q: Cc1nnsc1C1=NNC2SC(c3ccccc3F)=NN12 (configuration not stated) was tested. Which inhibition of growth at 50 µg/mL did it give?
A: The inhibition of growth at 50 µg/mL was 40%.

Q: For Cc1nnsc1C1=NNC2SC(c3ccncc3)=NN12 (configuration not stated), which inhibition of growth at 50 µg/mL is on record?
A: Its inhibition of growth at 50 µg/mL is 9.5%.

Q: For Cc1nnsc1C1=NNC2SC(CCl)=NN12 (configuration not stated), which inhibition of growth at 50 µg/mL is on record?
A: The inhibition of growth at 50 µg/mL was 23.8%.

Each compound was assayed on Botrytis cinerea (assay: Fungicide activity against Botryotinia fuckeliana assessed as growth inhibition at 50 ug/mL at 24 to 26 degC measured after 2 days). Conditions: 48 h, read-out: GI.
Type: functional

Q: Which inhibition of growth at 50 µg/mL does the source give for Cc1nnsc1C1=NNC2SC(CCl)=NN12 (configuration not stated) here?
A: The inhibition of growth at 50 µg/mL was 65.2%.

The compounds below were run on Nicotiana tabacum (assay: Phytotoxicity against Nicotiana tabacum (tobacco) plant at 50 to 500 ug/mL). Conditions: in vivo.
Type: organism-based

Q: For Cc1nnsc1C1=NNC2SC(COc3ccc(Cl)cc3Cl)=NN12 (configuration not stated), which Activity is on record?
A: Its Activity is “Toxic”.

Q: Cc1nnsc1C1=NNC2SC(c3ccccc3F)=NN12 (configuration not stated) was tested. Which Activity did it give?
A: The Activity was “Toxic”.

Q: Which Activity does the source give for Cc1nnsc1C1=NNC2SC(c3ccncc3)=NN12 (configuration not stated) here?
A: Its Activity is “Toxic”.

Q: How did the Activity turn out when Cc1nnsc1C1=NNC2SC(CCl)=NN12 (configuration not stated) was run?
A: Its Activity is “Toxic”.

The compounds below were run on Fusarium oxysporum (assay: Fungicide activity against Fusarium oxysporum assessed as growth inhibition at 50 ug/mL at 24 to 26 degC measured after 2 days). Conditions: 48 h, read-out: GI.
Type: functional

Q: Cc1nnsc1C1=NNC2SC(COc3ccc(Cl)cc3Cl)=NN12 (configuration not stated) was tested. Which inhibition of growth at 50 µg/mL did it give?
A: Its inhibition of growth at 50 µg/mL is 3%.

Q: How did the inhibition of growth at 50 µg/mL turn out when Cc1nnsc1C1=NNC2SC(c3ccccc3F)=NN12 (configuration not stated) was run?
A: Its inhibition of growth at 50 µg/mL is 19.4%.

Q: Which inhibition of growth at 50 µg/mL does the source give for Cc1nnsc1C1=NNC2SC(c3ccncc3)=NN12 (configuration not stated) here?
A: Its inhibition of growth at 50 µg/mL is 44.4%.

Q: With Cc1nnsc1C1=NNC2SC(CCl)=NN12 (configuration not stated) as the compound, how does the inhibition of growth at 50 µg/mL read?
A: The inhibition of growth at 50 µg/mL was 25%.

What follows are compounds tested on Mycosphaerella arachidis (assay: Fungicide activity against Mycosphaerella arachidis assessed as growth inhibition at 50 ug/mL at 24 to 26 degC measured after 2 days). Conditions: 48 h, read-out: GI.
Type: functional

Q: How did the inhibition of growth at 50 µg/mL turn out when Cc1nnsc1C1=NNC2SC(COc3ccc(Cl)cc3Cl)=NN12 (configuration not stated) was run?
A: Its inhibition of growth at 50 µg/mL is 31%.

Q: Which inhibition of growth at 50 µg/mL does the source give for Cc1nnsc1C1=NNC2SC(c3ccccc3F)=NN12 (configuration not stated) here?
A: The inhibition of growth at 50 µg/mL was 18.2%.

Q: How did the inhibition of growth at 50 µg/mL turn out when Cc1nnsc1C1=NNC2SC(c3ccncc3)=NN12 (configuration not stated) was run?
A: Its inhibition of growth at 50 µg/mL is 23.1%.

Q: For Cc1nnsc1C1=NNC2SC(CCl)=NN12 (configuration not stated), which inhibition of growth at 50 µg/mL is on record?
A: Its inhibition of growth at 50 µg/mL is 34.8%.

Each compound was assayed on Phytophthora infestans (assay: Fungicide activity against Phytophthora infestans assessed as growth inhibition at 50 ug/mL at 24 to 26 degC measured after 2 days). Conditions: 48 h, read-out: GI.
Type: functional

Q: How did the inhibition of growth at 50 µg/mL turn out when Cc1nnsc1C1=NNC2SC(COc3ccc(Cl)cc3Cl)=NN12 (configuration not stated) was run?
A: Its inhibition of growth at 50 µg/mL is 12.1%.

Q: Which inhibition of growth at 50 µg/mL does the source give for Cc1nnsc1C1=NNC2SC(c3ccccc3F)=NN12 (configuration not stated) here?
A: The inhibition of growth at 50 µg/mL was 20%.

Q: How did the inhibition of growth at 50 µg/mL turn out when Cc1nnsc1C1=NNC2SC(c3ccncc3)=NN12 (configuration not stated) was run?
A: Its inhibition of growth at 50 µg/mL is 0%.

Q: Cc1nnsc1C1=NNC2SC(CCl)=NN12 (configuration not stated) was tested. Which inhibition of growth at 50 µg/mL did it give?
A: The inhibition of growth at 50 µg/mL was 11.4%.

These compounds were tested on Cercospora beticola (assay: Fungicide activity against Cercospora beticola assessed as growth inhibition at 50 ug/mL at 24 to 26 degC measured after 2 days). Conditions: 48 h, read-out: GI.
Type: functional

Q: Cc1nnsc1C1=NNC2SC(COc3ccc(Cl)cc3Cl)=NN12 (configuration not stated) was tested. Which inhibition of growth at 50 µg/mL did it give?
A: Its inhibition of growth at 50 µg/mL is 20%.

Q: Cc1nnsc1C1=NNC2SC(c3ccccc3F)=NN12 (configuration not stated) was tested. Which inhibition of growth at 50 µg/mL did it give?
A: The inhibition of growth at 50 µg/mL was 23.8%.

Q: How did the inhibition of growth at 50 µg/mL turn out when Cc1nnsc1C1=NNC2SC(c3ccncc3)=NN12 (configuration not stated) was run?
A: Its inhibition of growth at 50 µg/mL is 0%.

Q: For Cc1nnsc1C1=NNC2SC(CCl)=NN12 (configuration not stated), which inhibition of growth at 50 µg/mL is on record?
A: The inhibition of growth at 50 µg/mL was 21.4%.

The compounds below were run on Tobacco mosaic virus (assay: Antiviral activity against Tobacco mosaic virus (TMV) infected leaves assessed as viral inhibition at 500 ug/mL at 25 degC for 72 hr). Conditions: not given.
Type: functional
Method in brief: as §1

Q: With Cc1nnsc1C1=NNC2SC(c3ccccc3F)=NN12 (configuration not stated) as the compound, how does the inhibition at 500 µg/mL read?
A: The inhibition at 500 µg/mL was 53.6%.

The compounds below were run on Puccinia triticina (assay: Fungicide activity against Puccinia triticina assessed as growth inhibition at 50 ug/mL at 24 to 26 degC measured after 2 days). Conditions: 48 h, read-out: GI.
Type: functional

Q: Cc1nnsc1C1=NNC2SC(c3ccccc3F)=NN12 (configuration not stated) was tested. Which inhibition of growth at 50 µg/mL did it give?
A: The inhibition of growth at 50 µg/mL was 21.1%.

Q: Which inhibition of growth at 50 µg/mL does the source give for Cc1nnsc1C1=NNC2SC(c3ccncc3)=NN12 (configuration not stated) here?
A: Its inhibition of growth at 50 µg/mL is 10%.

Each compound was assayed on Rhizoctonia solani (assay: Fungicide activity against Rhizoctonia solani Kuhn assessed as growth inhibition at 50 ug/mL at 24 to 26 degC measured after 2 days). Conditions: 48 h, read-out: GI.
Type: functional

Q: With Cc1nnsc1C1=NNC2SC(c3ccncc3)=NN12 (configuration not stated) as the compound, how does the inhibition of growth at 50 µg/mL read?
A: Its inhibition of growth at 50 µg/mL is 5.7%.
